# Screening data from PubChem BioAssay.
# aDG glyco up = alpha-DG glycosylation activation; Pro5-aDG cells, alpha-DG glycosylation AlphaScreen (IIH6); 0% Pro5, 100% B10-LARGE cell signal; AID 624168; activation, % at 10 µM; 360,000 compounds, 0.22% hits;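 active = activation of at least 8% versus controls, or a plate z-score of at least 8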;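 also: Pro5 are CHO cells carrying HIG-tagged alpha-DG that lacks glycosylation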
# Beta2AR agonist = agonists of human beta-2 adrenergic receptor inducing internalization; AID 504454; response, % (no concentration beside the values); P07550; 340,000 compounds, 0.43% hits; Am2.2-beta2AR cells, FAP receptor internalization, flow cytometry;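 active = response above a set limit, near 3 SD of response in nonfluorescent compounds, cut at about 42% in these data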
# PfG6PD inh = PfG6PD (Plasmodium falciparum) enzyme inhibition | PfGluPho enzyme, NADPH resazurin-diaphorase fluorescence | inhibition, % at 20 µM | 350,000 compounds, 0.78% hits | AID 504690;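 active = inhibition reaching at least a set limit at 20 µM in the primary screen, cut at about 59% in these data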
# UCH37 inh = blocks the human deubiquitinase UCH37 | Q9Y5K5 | purified proteasome/UCH37, Ub-AMC cleavage fluorescence | inhibition, % (concentration not given with the values) | 330,000 compounds, 0.33% hits;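 active = mean inhibition over replicate wells above about 20%, limit read from the data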
# Target sequence (Q9Y5K5 whole entry, looked up): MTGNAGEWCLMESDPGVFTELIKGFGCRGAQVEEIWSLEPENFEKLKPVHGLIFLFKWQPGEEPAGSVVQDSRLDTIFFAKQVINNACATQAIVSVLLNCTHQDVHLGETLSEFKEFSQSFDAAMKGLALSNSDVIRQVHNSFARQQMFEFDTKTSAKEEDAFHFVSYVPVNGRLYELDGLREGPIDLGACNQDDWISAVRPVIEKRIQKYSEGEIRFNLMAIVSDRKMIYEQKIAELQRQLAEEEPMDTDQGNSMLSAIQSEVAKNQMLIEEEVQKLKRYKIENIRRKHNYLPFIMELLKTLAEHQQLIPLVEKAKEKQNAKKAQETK
#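 Reagent: Ub-AMC substrate; assay system: Proteasome-associated human UCH37 deubiquitinase; controls: no-proteasome and no-compound wells; read-out: % inhibition of Ub-AMC cleavage fluorescence; timing: 30 min preincubation with enzyme, 25 min cleavage at room temperature; signal: AMC fluorescence from Ub-AMC cleavage, excitation 355 nm, emission 460 nm; buffer or medium: Tris-HCl pH 7.4 plus ovalbumin, ATP-MgCl2, DTT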
# HKDC1 inh = HKDC1 (human) hexokinase inhibition | Q2TB90 | recombinant HKDC1, G6PDH/diaphorase resazurin coupled fluorescence | inhibition, % at 20 µM | 340,000 compounds, 0.16% hits;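 active = inhibition above about 35% when tested at 20 µM, limit read from the data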
#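 Test system: Recombinant HKDC1 (HK5) hexokinase enzyme, produced in-house | Input: HKDC1 at 5 µg/mL | Buffer or medium: Tris pH 8.0 buffer with MgCl2, Tween-20, BSA, BME | Schedule: 90 min reaction incubation at room temperature, dark | Technique: Resazurin-to-resorufin fluorescence via G6PDH and diaphorase coupling, 525/613 nm | Controls: DMSO wells with and without enzyme mix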
# H9c2 protect = protects H9c2 cardiomyocytes from peroxide injury; protection from H2O2 cell death, % at 20 µM; H2O2 injury protection, ATPLite, 2 h; 360,000 compounds, 0.63% hits; AID 588492;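 active = compounds giving at least 50% protection of heart cells from peroxide-induced death in the single-dose screen, raw or plate-pattern-corrected value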
# Hits are given with their value; n = inactive; x = no result shown; ! = a repeat was not active. The list is not random: actives were taken first. Their share in the collection is about 2.1%.
SMILES,aDG glyco up,Beta2AR agonist,PfG6PD inh,UCH37 inh,HKDC1 inh,H9c2 protect
COc1ccc2o/c(=N\O)c(C(=O)Nc3ccccc3OC)cc2c1,n,53.4,n,x,n,n
C=CCn1c(=C(C#N)C(=O)c2ccccc2)sc(=Cc2ccc(C)o2)c1=O,x,x,x,n,x,x
CCCCN(Cc1nc2ccccc2c(=O)[nH]1)C(=O)CN1C(=O)NC2(CCCCC2)C1=O,n,n,n,n,n,83
O=C(NN=Cc1c[nH]c2ccccc12)c1ccc2c(c1)OCCO2,x,x,x,n,x,x
CC(=NNC(=O)CN1CCN(Cc2ccccc2)CC1)c1ccncc1,x,x,x,n,x,x
COc1cc(NC(=O)c2cc3nc(-c4ccccc4)cc(-c4ccccc4)n3n2)cc(OC)c1OC,n,n,n,n,n,80.1
O=C(C[n+]1ccccc1)NN=Cc1c(F)cccc1Cl,x,x,x,n,x,x
Cc1ccsc1/C=N/NC(=O)Cc1ccc(Cl)cc1,n,n,n,x,n,n
CC(C)NCC(O)Cn1c2c(c3ccccc31)CCc1c-2cnn1-c1ccccc1 (stereo not given),n,n,n,n,n,n
CN(C)c1ccc(C=NN2CCN(Cc3ccccc3Cl)CC2)cc1,x,x,x,n,x,x
COc1cc2nc(CN(C)Cc3nc4ccccc4c(=O)[nH]3)[nH]c(=O)c2cc1OC,n,n,n,n,n,55
CCC(C)Sc1cccc(-c2nc3cc(C)ccn3c2NC2CCCCC2)c1 (stereo not given),15!,n,n,n,n,n
COc1cc(-c2cc(-c3ccc(O)cc3)nc(N)c2C#N)ccc1O,n,n,n,n,n,50
CC(/C=C/c1ccccc1)=N/NC(=O)c1cc([N+](=O)[O-])cc([N+](=O)[O-])c1,n,n,n,x,n,64.8
O=C(NCCN1CCOCC1)c1ccc(Cl)c(S(=O)(=O)N2CCCC2)c1,n,n,n,n,n,n
COc1cccc(CNCCO)c1OCc1ccc(Cl)cc1,n,n,n,n,n,n
NC(=O)c1ccc(C=NO)[n+](Cc2ccccc2)c1,x,x,x,n,x,x
Cc1cc(=O)oc2cc(OCC(=O)N/N=C/c3cc([N+](=O)[O-])ccc3O)ccc12,n,n,n,x,n,55
O=c1ccc2c(o1)/C(=C/C=C(Cl)Cl)CCC2,n,52.7,n,n,n,n
CNC(=O)CSc1nnnn1-c1cc(C)ccc1C,n,n,n,n,n,n
Cc1nc(C(=NO)C(N)=O)cs1,x,x,x,n,x,x
O=C(NN=Cc1ccncc1)c1cc2ccccc2o1,x,x,x,n,x,x
Cc1ccc(CN2CCN(N=Cc3cc(Br)cc(Br)c3O)CC2)cc1,x,x,x,n,x,x
O=C(Nc1ccc2oc(-c3ccccc3)nc2c1)c1ccccc1F,n,n,n,n,n,n
O=C1N[C@H](Cc2ccccc2)COC(=O)[C@@H](Cc2ccc(F)cc2)CC/C=C/C[C@H]1CC(=O)N(CCO)Cc1ccccc1,n,n,n,22,n,n
SMILES,aDG glyco up,Beta2AR agonist,PfG6PD inh,UCH37 inh,HKDC1 inh,H9c2 protect
CCCc1cc(Nc2cccc(OC)c2)n2ncnc2n1,n,n,n,n,n,n
Cc1ccc(COc2ccccc2-c2cc(C(=O)N/N=C/c3cccnc3)[nH]n2)cc1,n,n,n,x,n,50
CCn1c(O)c(/C=N/N=C/c2ccccc2)c2ccc(C3=NNC(=O)CC3)cc21,n,n,n,x,n,76
CC1(C)Cc2ccccc2C(C(=NNc2cccc(Cl)c2)C(N)=O)=N1,x,x,x,n,x,x
CC1CCCC(NC(=O)COC(=O)c2ccc(Br)o2)C1C (stereo not given),n,n,n,n,n,n
O=C1NC(Cc2ccc(O)cc2)c2nc3ccc(F)cc3c(=O)n2-c2cc3ccccc3cc21 (stereo not given),n,x,n,x,x,95
Clc1cccc(C=NNc2nccs2)c1,x,x,x,n,x,x
COc1ccccc1NC(=O)CCC(=O)NN=C(C)c1ccc(C)cc1,x,x,x,n,x,x
CCN(CC)C(=O)C1CCCN(c2ccc([N+](=O)[O-])cc2C=NNC(=O)c2ccc([N+](=O)[O-])cc2)C1 (stereo not given),x,x,x,n,x,x
C/C=C/c1ccc(OCCCNC(C)CC)c(OC)c1 (stereo not given),n,n,n,n,n,n
Cc1nn(-c2ccccc2)c(C)c1/C=N/NC(=O)c1cc(C2CC2)[nH]n1,n,n,n,x,n,60
CC(C)(C)N1C(=O)Cc2c1nc(N)c1c(N)nc(N3CCCCC3CO)c(C#N)c21 (stereo not given),n,n,88.8,n,n,n
Cc1ccc(S(=O)(=O)N(CC(=O)NN=Cc2cccc(Cl)c2)c2cccc3cccnc23)cc1,x,x,x,n,x,x
COc1ccc(C=NNS(=O)(=O)c2ccc(C)cc2)cc1,x,x,x,n,x,x
CC1(C)N([O-])c2cc([N+](=O)[O-])ccc2[N+]1=O,x,n,69.9,57.4,n,x
COc1cccc(-n2nc(C#N)c(Cl)cc2=O)c1,n,84.0,n,n,n,n
CSc1nc2ccc(Nc3nc(N4CCOCC4)nc(N4CCOCC4)n3)cc2s1,n,n,n,n,n,69.5
C#CCOCCOCCOCCNc1nc(N2CCN(C(=O)CCCCCCCCCCNC(=O)Cn3cc(C[C@@H](C)O)nn3)CC2)nc(N2CCN(C(=O)CCCCCCCCCCNC(=O)[C@@H]([C@H](C)O)n3cc(C)nn3)CC2)n1,n,n,n,n,n,n
CC(=NNC(=O)c1cccs1)c1ccc2c(c1)OCO2,x,x,x,n,x,x
O=C(C(=O)c1ccc(O)c(O)c1)c1ccc(O)c(O)c1,n,n,n,23.5,n,n
O=C(Nc1nc(-c2ccccn2)cs1)c1ccc(-c2ccccc2F)o1,n,n,n,n,n,58
COc1cc(C(=O)NC(C)C2CC3CCC2C3)cc(OC)c1OC (stereo not given),n,n,n,n,n,n
Cn1nc(-c2ccccc2F)c2cc(C(=O)Nc3ccc4c(c3)OCCO4)sc21,n,n,n,n,n,55.5
Cc1cc(C)c2nc(NNC(=O)c3ccc(S(=O)(=O)N4CC(C)CC(C)C4)cc3)sc2c1 (stereo not given),n,43,n,n,n,n
CC(CC(=O)Nc1ccc(Cl)cc1Cl)=NNC(=O)c1ccco1,x,x,x,n,x,x
SMILES,aDG glyco up,Beta2AR agonist,PfG6PD inh,UCH37 inh,HKDC1 inh,H9c2 protect
CCOC(=O)C1CCN(c2cc3c(cc2NC(=O)c2ccc(F)cc2)n(C)c(=O)n3C)CC1,n,n,n,n,n,81
O=C(NN=Cc1ccccc1OCc1ccccc1)c1ccco1,x,x,x,n,x,x
O=C(N/N=C/c1ccc(OC(=O)c2ccccc2Cl)cc1)c1ccccn1,n,n,n,x,n,n
O=C(c1ccccc1)c1ccccc1N1C(=O)C=CC1=O,n,n,n,n,n,n
CSc1nnc(C(C)(C)C)c(=O)n1N=Cc1ccc(Cl)cc1,x,x,x,n,x,x
Cc1ccc(-c2csc(NC(=O)c3ccc(-c4ccccc4)cc3)n2)o1,n,n,60,n,n,n
CC(C)NC(=O)COc1ccc(C=NNS(=O)(=O)c2ccccc2)cc1,x,x,x,n,x,x
